Measurements taken from PubChem BioAssay AID588777 (Broad Institute, 2011).
The source made the active and inactive calls.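 The calls were made as follows: active = compound whose fitted half-maximal concentration, rising or falling, is at most ten times its top tested dose; inconclusive = flat fit showing 30 to 70% decrease, or bad fit; inactive = the rest.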

target: Scavenger receptor class B member 1 (Mus musculus) (UniProt Q61009); assay: Alexa488-HDL binding change at mSR-BI cells – ldlA[mSR-BI] cells, powder samples, orthogonal assay for SR-BI HDL uptake inhibitor project, dose response (AID 588777); conditions: Alexa488-HDL binding fluorescence, 3 h
Sequence (Q61009 whole entry, looked up): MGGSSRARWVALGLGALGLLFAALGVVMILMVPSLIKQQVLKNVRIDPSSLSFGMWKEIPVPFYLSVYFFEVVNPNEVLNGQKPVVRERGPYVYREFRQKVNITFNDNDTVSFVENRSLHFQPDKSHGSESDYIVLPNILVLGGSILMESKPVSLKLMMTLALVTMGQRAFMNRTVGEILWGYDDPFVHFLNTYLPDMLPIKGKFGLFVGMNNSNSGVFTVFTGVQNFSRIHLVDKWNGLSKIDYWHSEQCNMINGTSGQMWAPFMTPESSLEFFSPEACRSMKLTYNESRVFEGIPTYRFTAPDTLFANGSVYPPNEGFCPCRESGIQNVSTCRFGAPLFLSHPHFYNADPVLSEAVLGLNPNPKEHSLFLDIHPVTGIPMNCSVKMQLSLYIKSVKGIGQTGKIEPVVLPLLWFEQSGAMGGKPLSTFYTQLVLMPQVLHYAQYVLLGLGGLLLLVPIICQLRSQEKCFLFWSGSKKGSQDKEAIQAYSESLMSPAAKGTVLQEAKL
Summary of the method: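 Detection: bottom-read Alexa488 fluorescence; Material: ldlA[mSR-BI] cells expressing murine scavenger receptor SR-BI; Also added: Alexa488-labelled HDL at 10 µg/mL; Incubation: 3 h at 37 °C; Doses: compound dose series.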

Row | Structure (SMILES) | AC50 [µM]
1 | N#Cc1sc2nc(C3CC3)cc(-c3ccc(Cl)cc3)c2c1N | 20.1
2 | O=C(Nc1ccc(-c2nc3cc(NC(=O)c4ccc(NC(=O)c5cccc6ccccc56)cc4)ccc3[nH]2)cc1)c1ccc(NC(=O)c2cccc3ccccc23)cc1 | < 0.015
3 | C[C@H]1CN([C@@H](C)CO)C(=O)c2cccc(NC(=O)Nc3ccccc3)c2O[C@@H]1CN(C)Cc1ccc(Cl)c(Cl)c1 | 1.79
4 | COc1ccc([C@H]2CC(=O)C=C(c3cccc4c3sc3ccccc34)C2)cc1OC | 2.28
5 | Cc1cc(C)c2c(c1)NC(c1cc3c(cc1Br)OCO3)C1CC=CC21 (stereo not drawn) | 8.25
6 | CC(OC(=O)c1cccc(NS(C)(=O)=O)c1)C(=O)Nc1ccc(N2CCOCC2)cc1 (stereo not drawn) | 4.47
7 | C[C@H]1CN([C@@H](C)CO)C(=O)c2cccc(NC(=O)Nc3ccccc3)c2O[C@@H]1CN(C)Cc1ccccc1 | 13.8
8 | Cc1ccccc1NC(=O)NCC1CCN(c2ccc(S(=O)(=O)N3CCOCC3)cc2)CC1 | 3.98
9 | O=C(Nc1cccc(NC(=O)c2cc([N+](=O)[O-])ccc2Cl)n1)c1cc([N+](=O)[O-])ccc1Cl | 5.11
10 | C[C@@H]1CN([C@H](C)CO)C(=O)c2cc(NC(=O)Cc3cn(C)c4ccccc34)ccc2O[C@H]1CN(C)C(=O)Nc1ccc(F)cc1 | 1.93
11 | CC(C)OCCCNC(=O)c1ccc(C2SCC(=O)N2Cc2ccco2)cc1 (stereo not drawn) | 16.5
12 | CCOc1ccc(NC(=O)CN2CCN(CC(=O)Nc3cc(OC)cc(OC)c3)CC2)cc1 | 0.128
13 | Cc1cc(SC(C)C(=O)Nc2ncc(Cl)cc2Cl)nc2ccccc12 (stereo not drawn) | 6.84
14 | COc1ccc(OC)c(CCNC(=O)c2ccc3c(c2)N(Cc2ccc(F)cc2)CCS3)c1 | 6.52
15 | C[C@@H]1CN([C@@H](C)CO)C(=O)c2cc(NC(=O)Cc3cn(C)c4ccccc34)ccc2O[C@H]1CN(C)S(=O)(=O)c1ccc(F)cc1 | 10.2
16 | COc1cccc(-c2csc(N3CCN(C(=S)Nc4cccc(Cl)c4)CC3)n2)c1 | 12
17 | CCOC(=O)Nc1cccc(NC(=O)c2cc(OC)cc(OC)c2)c1 | 2.27
18 | O=C(Nc1ccc(-c2nc3ccc(NC(=O)c4ccccc4)cc3[nH]2)cc1)c1ccccc1 | 0.328
19 | Nc1ccc(C(=O)Nc2ccc(-c3nc4ccc(NC(=O)c5ccc(N)cc5)cc4[nH]3)cc2)cc1 | 4.55
20 | CCOC(=O)N1CCC(NC(=O)c2ccc3c(c2)N(Cc2ccc(F)cc2)CCS3)CC1 | 2.4
21 | CCc1sc(N2C(=O)C3C4CCC(C4=C(C)C)C3C2=O)nc1-c1ccccc1 (stereo not drawn) | 0.441
22 | C[C@H]1CN([C@@H](C)CO)C(=O)c2cccc(NC(=O)Nc3ccc(F)cc3)c2O[C@@H]1CN(C)Cc1ccc(Cl)c(Cl)c1 | 0.533
23 | O=C(Nc1cc(Cl)ccc1Cl)c1cc(Br)ccc1NS(=O)(=O)c1ccc(Cl)c([N+](=O)[O-])c1 | 4.23

Row | Structure (SMILES) | AC50 [µM]
24 | CCn1c(COc2c(C)cccc2C)nnc1SCC(=O)N1CCN(c2ccccc2)CC1 | 5.89
25 | CCOc1ccccc1/C=C/c1onc(C)c1S(=O)(=O)N1CCC(C(=O)NC(C)(C)C)CC1 | 11.3
26 | CCc1cc2cc3c(cc2nc1SCC(=O)OC(C)C)OCO3 | 1.48
27 | O=C(Nc1ccc(-c2nc3ccc(NC(=O)c4ccccc4[N+](=O)[O-])cc3[nH]2)cc1)c1ccccc1[N+](=O)[O-] | 0.0549
28 | C[C@H](CO)N1C[C@H](C)[C@H](CN(C)S(=O)(=O)c2ccc(F)cc2)Oc2ccc(NC(=O)Cc3cn(C)c4ccccc34)cc2C1=O | 30.9
29 | C[C@H]1CN([C@@H](C)CO)C(=O)c2cccc(NC(=O)Nc3ccccc3)c2O[C@@H]1CN(C)Cc1ccc(C(F)(F)F)cc1 | 19.4
30 | C[C@@H]1CN([C@H](C)CO)C(=O)c2cc(NC(=O)Cc3cn(C)c4ccccc34)ccc2O[C@H]1CN(C)S(=O)(=O)c1ccc(F)cc1 | 2.06
31 | C[C@@H]1CN([C@H](C)CO)C(=O)c2cc(NC(=O)Cc3cn(C)c4ccccc34)ccc2O[C@@H]1CN(C)S(=O)(=O)c1ccc(F)cc1 | 21.5
32 | C[C@@H]1CN([C@@H](C)CO)C(=O)c2cc(NC(=O)Cc3cn(C)c4ccccc34)ccc2O[C@@H]1CN(C)S(=O)(=O)c1ccc(F)cc1 | 22.8
33 | O=C(Nc1ccc(-c2nc3cc(NC(=O)c4ccccc4Cl)ccc3o2)cc1)c1ccccc1Cl | 0.0819
34 | C[C@@H]1CN([C@H](C)CO)C(=O)c2cc(NC(=O)Cc3cn(C)c4ccccc34)ccc2O[C@H]1CN(C)S(=O)(=O)c1ccc(Cl)cc1 | 0.168
35 | C[C@@H]1CN([C@H](C)CO)C(=O)c2cc(NC(=O)Cc3cn(C)c4ccccc34)ccc2O[C@H]1CN(C)S(C)(=O)=O | 25
36 | CC(C)NC(=O)Nc1cccc2c1O[C@H](CN(C)Cc1ccc(Cl)c(Cl)c1)[C@@H](C)CN([C@@H](C)CO)C2=O | 9.96
37 | O=C(Nc1ccc(Cl)cc1C(=O)c1ccc(Cl)cc1)c1cc(Br)ccc1NS(=O)(=O)c1ccc(Cl)cc1 | 21.7
38 | C[C@H]1CN([C@@H](C)CO)C(=O)c2cc(NC(=O)Cc3cn(C)c4ccccc34)ccc2O[C@H]1CN(C)S(=O)(=O)c1ccc(F)cc1 | 25.4
39 | Cc1ccc(-c2nnc(N3CCC(C)CC3)c3ccccc23)cc1C | 5.54
40 | C[C@@H]1CN([C@H](C)CO)C(=O)c2cc(NC(=O)Cc3cn(C)c4ccccc34)ccc2O[C@H]1CN(C)S(=O)(=O)c1ccccc1 | 8.36
41 | C[C@H](CO)N1C[C@H](C)[C@H](CN(C)S(=O)(=O)c2ccc(F)cc2)Oc2ccc(NS(C)(=O)=O)cc2C1=O | 21
42 | COC(=O)c1cn(C(=O)c2cccc3ccccc23)c2ccccc12 | 23
43 | CC(C)(C)NC(=O)N1CCN(c2ncccc2C(F)(F)F)CC1 | 7.61
44 | COc1ccc(-c2nnn(CC(=O)N(C3CCCCC3)C(C)C(=O)NC3CCCC3)n2)cc1OC (stereo not drawn) | 0.422
45 | Cc1cc(C)n(CC(=O)NC2CCCc3c2cnn3-c2ccc(C)c(C)c2)n1 (stereo not drawn) | 0.0494
46 | Cc1cc(C(=O)C(C)OC(=O)C2=NNC(=O)CC2)c(C)n1-c1ccc(OC(F)F)cc1 (stereo not drawn) | 7.45

same assay, conditions: Alexa488-HDL binding fluorescence, 3 h, at 11 µM (top of the series)

Row | Structure (SMILES) | activity change, either direction
47 | C[C@H](CO)N1C[C@H](C)[C@@H](CN(C)S(=O)(=O)c2ccc(F)cc2)Oc2ccc(NC(=O)Cc3cn(C)c4ccccc34)cc2C1=O | inactive

same assay, conditions: Alexa488-HDL binding fluorescence, 3 h, at 35 µM (top of the series)

Row | Structure (SMILES) | activity change, either direction
48 | O=C(Nc1cc(C(F)(F)F)ccc1Cl)c1ccccc1NS(=O)(=O)c1ccc(Cl)cc1 | inactive
49 | C[C@H](CO)N1C[C@H](C)[C@H](CN(C)S(=O)(=O)c2ccc(F)cc2)Oc2ccc(NC(=O)CCC(F)(F)F)cc2C1=O | inactive
50 | C[C@H]1CN([C@@H](C)CO)C(=O)c2cc(NC(=O)Nc3ccccc3)ccc2O[C@@H]1CN(C)Cc1ccc(Cl)c(Cl)c1 | inactive
51 | C[C@H]1CN([C@@H](C)CO)C(=O)c2cccc(NS(C)(=O)=O)c2O[C@@H]1CN(C)Cc1ccc(Cl)c(Cl)c1 | inactive
52 | O=C(Nc1ccc(-c2nc3ccc(NC(=O)c4ccc(Cl)cc4)cc3[nH]2)cc1)c1ccc(Cl)cc1 | inactive
53 | C[C@H]1CN([C@@H](C)CO)C(=O)c2cccc(NC(=O)Nc3ccccc3)c2O[C@@H]1CN(C)S(C)(=O)=O | inactive
54 | O=C(Nc1ccc(-c2nc3cc(NC(=O)c4ccccc4[N+](=O)[O-])ccc3o2)cc1)c1ccccc1[N+](=O)[O-] | inactive
55 | O=C(Nc1ccccc1)c1ccccc1NS(=O)(=O)c1ccc(Cl)cc1 | inactive
56 | CCC(=O)N1CCc2cc(-c3csc(NC(=O)c4ccco4)n3)ccc21 | inactive
57 | O=C(Nc1cc(Cl)ccc1Cl)c1cc(Cl)ccc1NS(=O)(=O)c1ccc(Cl)c([N+](=O)[O-])c1 | inactive

same assay, conditions: Alexa488-HDL binding fluorescence, 3 h, at 68 µM (top of the series)

Row | Structure (SMILES) | activity change, either direction
58 | Cc1ccc2oc(-c3cccc(NC(=O)c4cc(-n5cnnc5)ccc4Cl)c3)nc2c1 | inactive
